The text below walks through data of ChEMBL document CHEMBL2176910, “Identification of small molecule inhibitors of amyloid β-induced neuronal apoptosis acting through the imidazoline I(2) receptor” (J Med Chem, 2012).

The target in data set [1] is T1, MAO-B (amine oxidase [flavin-containing] B) (Homo sapiens, UniProt P27338).
T1 sequence (P27338 whole entry): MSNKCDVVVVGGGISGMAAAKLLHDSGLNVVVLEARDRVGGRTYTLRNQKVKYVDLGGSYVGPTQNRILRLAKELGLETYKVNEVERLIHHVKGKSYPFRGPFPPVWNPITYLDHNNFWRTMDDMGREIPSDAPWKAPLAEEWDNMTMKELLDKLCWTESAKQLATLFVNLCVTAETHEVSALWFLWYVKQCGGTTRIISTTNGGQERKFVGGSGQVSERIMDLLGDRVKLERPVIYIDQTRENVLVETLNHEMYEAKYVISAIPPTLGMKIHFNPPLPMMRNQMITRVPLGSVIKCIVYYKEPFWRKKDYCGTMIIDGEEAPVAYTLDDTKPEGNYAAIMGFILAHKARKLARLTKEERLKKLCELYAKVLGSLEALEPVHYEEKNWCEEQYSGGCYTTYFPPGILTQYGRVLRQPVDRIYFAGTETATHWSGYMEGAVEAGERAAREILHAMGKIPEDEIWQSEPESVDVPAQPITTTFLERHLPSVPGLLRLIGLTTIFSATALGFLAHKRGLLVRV
The data set can be described thus: Inhibition of MAOB at 10 uM. The gist of the method: (§1)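 Radioligand binding panel. Values are average percentages of inhibition of specific binding, measured against potent standard ligands for each target.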

Data set [2] concerns the target T2, 5-hydroxytryptamine receptor 3A (Homo sapiens) (UniProt P46098).
T2 sequence (whole entry): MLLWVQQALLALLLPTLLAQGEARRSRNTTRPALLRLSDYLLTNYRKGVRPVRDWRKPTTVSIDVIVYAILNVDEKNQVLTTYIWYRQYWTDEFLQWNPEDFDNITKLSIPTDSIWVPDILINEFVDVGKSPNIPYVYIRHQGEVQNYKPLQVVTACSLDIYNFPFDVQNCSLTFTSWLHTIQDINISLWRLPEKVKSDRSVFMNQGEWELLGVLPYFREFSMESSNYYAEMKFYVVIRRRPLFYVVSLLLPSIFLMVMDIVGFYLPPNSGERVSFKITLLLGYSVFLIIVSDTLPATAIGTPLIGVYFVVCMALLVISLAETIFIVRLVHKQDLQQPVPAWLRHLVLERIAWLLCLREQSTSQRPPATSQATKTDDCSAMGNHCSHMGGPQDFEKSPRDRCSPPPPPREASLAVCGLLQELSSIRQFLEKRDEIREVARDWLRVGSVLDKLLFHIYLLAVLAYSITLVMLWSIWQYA
Nature of the data set: Inhibition of radioligand binding to 5HT3 at 10 uM. In outline:
(§2)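 Part of an in vitro radioligand binding panel. Each target was tested against a potent standard radioligand for that site. The read-out was percent inhibition of specific binding, reported as an average value.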

For data set [3], the target named is Mu-type opioid receptor (Homo sapiens) (UniProt P35372). The data set can be described thus: Inhibition of radioligand binding to MOP receptor at 10 uM. The gist of the method: as §2
Data set [4] deals with Melanocortin receptor 4 (Homo sapiens) (UniProt P32245). Nature of the data set: Inhibition of radioligand binding to MC4R at 10 uM.
In data set [5] the target is Delta-type opioid receptor (Homo sapiens) (UniProt P41143). The data set can be described thus: Inhibition of radioligand binding to DOP receptor at 10 uM. In outline: as §2
For data set [6], the target named is T3, Muscarinic acetylcholine receptor M5 (Homo sapiens) (UniProt P08912).
T3 sequence (whole entry): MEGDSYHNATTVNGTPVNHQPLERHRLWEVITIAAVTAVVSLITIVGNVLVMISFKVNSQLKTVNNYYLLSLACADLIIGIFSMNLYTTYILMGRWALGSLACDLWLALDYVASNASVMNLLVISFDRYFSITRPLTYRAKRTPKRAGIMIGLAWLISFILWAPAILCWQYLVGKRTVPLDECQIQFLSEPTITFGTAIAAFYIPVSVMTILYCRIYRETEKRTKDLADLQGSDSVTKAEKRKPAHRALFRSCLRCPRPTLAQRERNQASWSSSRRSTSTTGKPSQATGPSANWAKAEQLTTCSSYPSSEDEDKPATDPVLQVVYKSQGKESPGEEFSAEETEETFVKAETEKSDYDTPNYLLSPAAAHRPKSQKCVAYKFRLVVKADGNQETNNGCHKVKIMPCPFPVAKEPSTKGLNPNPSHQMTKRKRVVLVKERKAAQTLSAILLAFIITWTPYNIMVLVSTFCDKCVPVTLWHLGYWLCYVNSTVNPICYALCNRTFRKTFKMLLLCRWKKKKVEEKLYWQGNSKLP
The data set can be described thus: Inhibition of radioligand binding to muscarinic M5 receptor at 10 uM. In outline:
as §2

The target of data set [7] is Muscarinic acetylcholine receptor M3 (Homo sapiens) (UniProt P20309). Nature of the data set: Inhibition of radioligand binding to muscarinic M3 receptor at 10 uM. In outline:
as §2

For data set [8], the target named is D(2) dopamine receptor (Homo sapiens) (UniProt P14416). The data set can be described thus: Inhibition of radioligand binding to D2L receptor at 10 uM. The gist of the method:
as §2

Data set [9] can be described thus: Inhibition of radioligand binding to alpha2 adrenergic receptor at 10 uM. In outline:
as §2

Data set [10] addresses 5-hydroxytryptamine receptor 2A (Homo sapiens) (UniProt P28223). Nature of the data set: Inhibition of radioligand binding to 5HT2A at 10 uM. The gist of the method: as §2
The species named for another data set is Rattus norvegicus. The data set can be described thus: Displacement of [3H]idazoxan from rat cerebral cortex imidazole receptor 2 at 10 uM in presence of 1 uM yohimbine. Type of data set: tissue-based. (In a radioligand displacement assay an active substance lowers the binding of a labelled ligand.)
Data set [11] can be described thus: Inhibition of radioligand binding to Sigma receptor at 10 uM.
Data set [12] in a line: Inhibition of radioligand binding to N-methyl D-aspartate receptor phencyclidine binding site at 10 uM. The gist of the method:
as §1

In data set [13] the test system is Hippocampal neuron. Nature of the data set: Neuroprotective activity against Abeta-induced neuronal apoptosis in mouse hippocampal neurons assessed as reduction in total neuronal nuclei level at 30 uM pre-incubated for 4 hrs before Abeta challenge for 72 hrs by immunofluorescence microscopy. Type of data set: functional, tissue-based. As to conditions: Hippocampus. In outline: (§3)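 Primary mouse hippocampal neurons were exposed to Aβ (20 μM, 72 h) alone or with compound. Double immunofluorescence microscopy was then run for DNA fragmentation (TUNEL, green) and total neuronal nuclei (NeuN, red), with merged images. DNase-treated cells served as positive control.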

Data set [14] concerns Hippocampal neuron. Nature of the data set: Neuroprotective activity against Abeta-induced neuronal apoptosis in mouse hippocampal neurons assessed as reduction in DNA fragmentation at 30 uM pre-incubated for 4 hrs before Abeta challenge for 72 hrs by immunofluorescence microscopy. The class given is functional, tissue-based. The settings on record: Hippocampus. The gist of the method: as §3

The target of data set [15] is T4, 5-hydroxytryptamine receptor 1A (Homo sapiens) (UniProt P08908).
T4 sequence (whole entry): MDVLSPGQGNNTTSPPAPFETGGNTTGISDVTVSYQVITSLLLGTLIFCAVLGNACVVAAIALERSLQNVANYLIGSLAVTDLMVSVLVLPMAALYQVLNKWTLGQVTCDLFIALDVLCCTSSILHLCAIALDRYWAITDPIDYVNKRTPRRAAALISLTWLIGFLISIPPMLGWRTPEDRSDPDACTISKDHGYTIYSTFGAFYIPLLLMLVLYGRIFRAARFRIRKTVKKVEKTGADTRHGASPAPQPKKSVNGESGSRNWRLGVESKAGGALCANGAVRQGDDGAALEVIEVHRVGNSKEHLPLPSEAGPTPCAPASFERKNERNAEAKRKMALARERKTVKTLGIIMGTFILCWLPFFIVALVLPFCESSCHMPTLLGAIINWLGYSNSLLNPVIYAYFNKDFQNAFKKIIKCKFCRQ
The data set can be described thus: Inhibition of radioligand binding to 5HT1A at 10 uM. The gist of the method: as §2

The structures appear in SMILES notation. The source made the active and inactive calls. The calls are words filed in the database; no cut-off is given here.

Chain of 5-hydroxytryptamine receptor 2A (Homo sapiens) (P28223 whole entry): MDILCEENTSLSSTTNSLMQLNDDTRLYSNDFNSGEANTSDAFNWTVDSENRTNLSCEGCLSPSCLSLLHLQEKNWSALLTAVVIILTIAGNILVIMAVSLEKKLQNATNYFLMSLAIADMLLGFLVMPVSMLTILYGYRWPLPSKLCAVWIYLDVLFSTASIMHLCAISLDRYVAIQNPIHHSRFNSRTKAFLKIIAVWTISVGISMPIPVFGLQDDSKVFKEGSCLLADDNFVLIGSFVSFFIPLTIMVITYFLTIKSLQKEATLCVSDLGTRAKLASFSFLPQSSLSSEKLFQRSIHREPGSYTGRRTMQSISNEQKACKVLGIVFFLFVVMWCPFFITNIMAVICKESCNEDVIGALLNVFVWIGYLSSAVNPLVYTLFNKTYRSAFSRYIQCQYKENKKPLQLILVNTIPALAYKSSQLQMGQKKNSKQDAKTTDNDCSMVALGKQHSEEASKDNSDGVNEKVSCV
Chain of Delta-type opioid receptor (Homo sapiens) (P41143 whole entry): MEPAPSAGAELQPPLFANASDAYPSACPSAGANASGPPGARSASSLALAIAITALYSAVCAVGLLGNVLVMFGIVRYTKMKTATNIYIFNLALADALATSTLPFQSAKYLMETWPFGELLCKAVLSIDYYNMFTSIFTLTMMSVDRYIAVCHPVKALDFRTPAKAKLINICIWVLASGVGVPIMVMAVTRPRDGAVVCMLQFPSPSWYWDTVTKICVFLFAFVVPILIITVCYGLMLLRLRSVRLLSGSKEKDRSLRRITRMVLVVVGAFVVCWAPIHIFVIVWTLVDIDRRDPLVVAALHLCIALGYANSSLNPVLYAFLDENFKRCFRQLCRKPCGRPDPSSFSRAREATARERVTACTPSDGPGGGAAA
Chain of Muscarinic acetylcholine receptor M3 (Homo sapiens) (P20309 whole entry, looked up): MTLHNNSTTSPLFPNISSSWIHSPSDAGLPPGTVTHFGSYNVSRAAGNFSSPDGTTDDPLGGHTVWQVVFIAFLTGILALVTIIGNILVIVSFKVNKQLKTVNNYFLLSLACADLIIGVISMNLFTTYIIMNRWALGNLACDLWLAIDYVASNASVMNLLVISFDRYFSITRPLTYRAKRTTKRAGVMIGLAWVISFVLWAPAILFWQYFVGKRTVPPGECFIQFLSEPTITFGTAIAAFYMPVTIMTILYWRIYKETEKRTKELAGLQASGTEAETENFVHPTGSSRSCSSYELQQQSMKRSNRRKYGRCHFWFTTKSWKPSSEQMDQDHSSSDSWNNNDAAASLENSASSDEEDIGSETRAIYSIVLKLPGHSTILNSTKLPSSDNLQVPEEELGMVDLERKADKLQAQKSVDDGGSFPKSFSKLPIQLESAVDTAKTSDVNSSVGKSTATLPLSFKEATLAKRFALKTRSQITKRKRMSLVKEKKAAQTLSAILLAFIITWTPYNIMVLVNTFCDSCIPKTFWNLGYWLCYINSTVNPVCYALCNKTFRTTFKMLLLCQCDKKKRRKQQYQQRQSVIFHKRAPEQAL
Chain of Mu-type opioid receptor (Homo sapiens) (P35372 whole entry): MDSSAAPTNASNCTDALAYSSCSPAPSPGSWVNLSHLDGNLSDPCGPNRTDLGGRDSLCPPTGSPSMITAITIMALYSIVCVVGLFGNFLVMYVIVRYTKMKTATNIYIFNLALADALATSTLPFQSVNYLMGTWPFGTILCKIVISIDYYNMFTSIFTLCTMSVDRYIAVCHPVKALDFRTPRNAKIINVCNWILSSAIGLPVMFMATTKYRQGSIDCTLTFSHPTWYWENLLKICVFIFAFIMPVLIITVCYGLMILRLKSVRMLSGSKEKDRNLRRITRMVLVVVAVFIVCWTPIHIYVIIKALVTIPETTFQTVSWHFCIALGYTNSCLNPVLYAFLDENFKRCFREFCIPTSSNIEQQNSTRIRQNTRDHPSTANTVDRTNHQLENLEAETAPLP
Chain of D(2) dopamine receptor (Homo sapiens) (P14416 whole entry): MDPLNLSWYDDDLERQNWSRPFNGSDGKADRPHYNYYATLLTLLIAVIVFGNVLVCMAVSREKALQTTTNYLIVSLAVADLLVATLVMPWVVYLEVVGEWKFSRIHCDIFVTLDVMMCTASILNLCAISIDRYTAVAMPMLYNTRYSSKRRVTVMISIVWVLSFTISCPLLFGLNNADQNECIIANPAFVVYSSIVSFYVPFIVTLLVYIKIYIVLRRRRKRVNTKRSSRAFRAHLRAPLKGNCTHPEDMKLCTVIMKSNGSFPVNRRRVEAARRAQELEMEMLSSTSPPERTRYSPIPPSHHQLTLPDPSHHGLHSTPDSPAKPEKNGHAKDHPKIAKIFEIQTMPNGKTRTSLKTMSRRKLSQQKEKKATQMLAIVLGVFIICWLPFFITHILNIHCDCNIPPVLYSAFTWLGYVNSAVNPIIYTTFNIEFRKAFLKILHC
Chain of Melanocortin receptor 4 (Homo sapiens) (P32245 whole entry): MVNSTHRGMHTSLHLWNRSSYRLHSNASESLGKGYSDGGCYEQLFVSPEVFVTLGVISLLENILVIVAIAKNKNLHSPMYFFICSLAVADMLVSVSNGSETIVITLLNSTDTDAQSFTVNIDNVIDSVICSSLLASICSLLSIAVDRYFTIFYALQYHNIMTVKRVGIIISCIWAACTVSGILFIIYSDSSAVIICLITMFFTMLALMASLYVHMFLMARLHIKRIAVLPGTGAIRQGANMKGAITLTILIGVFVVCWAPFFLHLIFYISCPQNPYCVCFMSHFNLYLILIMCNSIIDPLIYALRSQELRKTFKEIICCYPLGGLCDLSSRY

For `CN(C)C(CN)c1ccccc1Cl` (stereo not drawn), in data set [1], the inhibition (in general, the percentage by which the read-out fell short of the control) at 10 µM was under 20%. Further, the inhibition in data set [2], in [3], in [4], in [5], in data set [6] and in data set [7] was under 20% in each case. Further, the inhibition was under 20% in data set [8]; under 20% in data set [9]; under 20% in data set [10]; 43% in the data set listed under Rattus norvegicus; under 20% in data set [11]; under 20% in data set [15]. In data set [12], the inhibition entry was “inactive”. The result in the data set on Hippocampal neuron [13] and in the data set on Hippocampal neuron [14] was Active.

For the compound `CN1CCNC(c2ccccc2)C1` (stereo not drawn), the inhibition at 10 µM in [1] was under 20%. In addition, the inhibition in [2], in data set [3], in data set [4], in data set [5], in data set [6] and in data set [7] was under 20% each time. Besides, the inhibition in data set [8] was under 20%; in data set [9], under 20%; in [10], under 20%; in the data set filed under Rattus norvegicus, 41%; in data set [11], under 20%; in data set [15], under 20%. The inhibition result in [12] was “inactive”. In addition, the result with Hippocampal neuron [13] and with Hippocampal neuron [14] was Active.

`NCC12CCC3CC(CC3C1)C2` (stereo not drawn) had an inhibition at 10 µM in [1] of under 20%. Moreover, the inhibition in data set [2], in [3], in data set [4], in [5], in data set [6] and in data set [7] was under 20% in each case. Also, the inhibition was under 20% in [8]; under 20% in [9]; under 20% in data set [10]; 34% in the data set filed under Rattus norvegicus; 39% in data set [11]; under 20% in data set [15]. Further, in [12], the inhibition entry is “inactive”. Besides, the outcome in the data set on Hippocampal neuron [13] and in the data set on Hippocampal neuron [14] was Active.
